Assay results published in ChEMBL document CHEMBL1126800, “Preparation of substituted N-phenyl-4-aryl-2-pyrimidinamines as mediator release inhibitors” (J Med Chem, 1993).
pIC50: −log10 of the molar value.

Species on record: Homo sapiens
Assay: In vitro inhibition of histamine release from human basophils
Assay type: functional, organism-based
Method in brief: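 Human basophils separated from leukocytes were incubated with test compound, then challenged with anti-IgE or antigen (Lichtenstein method). Histamine release was measured against controls and blanks. IC50 is the concentration lowering histamine release by 50%.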

SMILES	pIC50 (Homo sapiens)	pIC50
Oc1ccc(Nc2nccc(-c3ccncc3)n2)cc1	5.48	
NS(=O)(=O)c1cccc(Nc2nccc(-c3ccccn3)n2)c1	6.30	
COc1cccc(Nc2nccc(-c3ccccn3)n2)c1	6.70	
Cc1cc(C)cc(Nc2nccc(-c3cccs3)n2)c1	5.37	
CCc1ccc(Nc2nccc(-c3cnccn3)n2)cc1	5.72	
COc1cccc(Nc2nc(C)cc(-c3ccncc3)n2)c1	< 4.62	
Cc1cc(C)cc(Nc2nccc(-c3ccccn3)n2)c1	7.00	
COc1cccc(Nc2nccc(-c3cc(C)oc3C)n2)c1	5.24	
CC1CCN(c2ccc(Nc3nccc(-c4ccccn4)n3)cc2)CC1	5.72	
CC1CCN(c2ccc(Nc3nccc(-c4cccnc4)n3)cc2)CC1	6.30	
CN(C)c1ccc(Nc2nccc(-c3ccco3)n2)cc1	5.72	
COc1cccc(Nc2nccc(-c3cccs3)n2)c1	6.05	
Nc1ccc(Nc2nccc(-c3ccncc3)n2)cc1 [listing 1 of 2 here]		5.62
c1cc(Nc2nccc(-c3cccs3)n2)cc(-n2ccnc2)c1	6.52	
COc1cccc(Nc2nccc(-c3ccncc3)n2)c1	6.40	
Cc1cc(-c2ccncc2)nc(Nc2ccc(N(C)C)cc2)n1	< 4.62	
CN(C)c1ccc(Nc2nccc(-c3cccs3)n2)cc1	6.05	
COc1ccc(Nc2nccc(-c3cccnc3)n2)cc1	5.77	
COc1cccc(Nc2nccc(-c3cc4ccccc4o3)n2)c1	5.55	
COc1ccc(N(C)c2nccc(-c3ccncc3)n2)cc1	< 4.62	
CCc1ccc(Nc2nccc(-c3ccnc4ccccc34)n2)cc1	5.40	
CC(=O)Nc1cccc(Nc2nccc(-c3cccnc3)n2)c1	5.44	
CCOC(=O)c1cccc(Nc2nccc(-c3cccnc3)n2)c1	4.98	

SMILES	pIC50 (Homo sapiens)	pIC50
c1csc(-c2ccnc(Nc3ccc(-n4ccnc4)cc3)n2)c1	5.37	
Oc1ccc(Nc2nccc(-c3cccnc3)n2)cc1	5.29	
Fc1cccc(F)c1Nc1nccc(-c2cccnc2)n1	4.68	
Cc1cccc(Nc2nccc(-c3ccc(C)o3)n2)c1	5.70	
NS(=O)(=O)c1ccc(Nc2nccc(-c3cccnc3)n2)cc1	6.70	
Cc1cc(-c2ccc(C)s2)nc(Nc2ccccc2)n1	4.61	
CCN(CC)CCCOc1ccc(Nc2nccc(-c3ccncc3)n2)cc1	5.89	
c1cc(-c2ccnc(Nc3ccc(-n4ccnc4)cc3)n2)ccn1	5.12	
COc1cccc(Nc2nccc(-c3sccc3C)n2)c1	< 4.62	
CN(c1ccccc1)c1nccc(-c2ccncc2)n1	< 4.62	
c1ccc(Nc2nccc(-c3ccco3)n2)cc1	4.49	
CN(C)c1cccc(Nc2nccc(-c3ccccn3)n2)c1	6.40	
Cc1cn(-c2ccc(Nc3nccc(-c4ccncc4)n3)cc2)cn1	< 5.52	
Cc1cc(C)cc(Nc2nccc(-c3ccco3)n2)c1	6.15	
c1ccc(-c2ccnc(Nc3cccc(OCCn4ccnc4)c3)n2)nc1	6.40	
CNc1ccc(Nc2nccc(-c3ccccn3)n2)cc1	5.85	
Nc1cccc(Nc2nccc(-c3ccccn3)n2)c1	6.52	
Oc1ccccc1Nc1nccc(-c2cccnc2)n1	4.63	
CN(C)c1cccc(Nc2nccc(-c3cccnc3)n2)c1	5.74	
COc1cccc(Nc2nccc(-c3ccsc3)n2)c1	5.74	
Cc1cc(C)cc(Nc2ncc(C)c(-c3cccnc3)n2)c1	< 4.62	
Cc1cccc(Nc2nccc(-c3cc(C)oc3C)n2)c1	4.55	
CC(=O)Nc1cccc(Nc2nccc(-c3ccncc3)n2)c1	5.57	

SMILES	pIC50 (Homo sapiens)	pIC50
FC(F)(F)c1cccc(Nc2nccc(-c3cccnc3)n2)c1		5.68
c1ccc(Nc2nccc(-c3cccnc3)n2)cc1		5.89
c1cncc(-c2ccnc(Nc3ccc(-n4ccnc4)cc3)n2)c1	5.89	
Cc1cc(C)cc(Nc2nccc(-c3cc(C)oc3C)n2)c1	5.39	
Cc1cccc(Nc2nccc(-c3ccncc3)n2)c1	5.06	
CC(=O)c1cccc(Nc2nccc(-c3cccnc3)n2)c1	5.39	
CN(C)CCCOc1ccc(Nc2nccc(-c3cccnc3)n2)cc1	6.22	
Cc1cc(-c2ccccn2)nc(Nc2ccccc2)n1	4.57	
COc1ccc(Nc2nccc(-c3ccsc3)n2)cc1	4.81	
c1ccc(-c2nccc(-c3ccncc3)n2)cc1	4.86	
COc1cccc(Nc2nccc(-c3ccc(C)o3)n2)c1	5.82	
CC(=O)N(C)c1ccc(Nc2nccc(-c3ccccn3)n2)cc1	5.74	
Cc1cc(C)cc(Nc2nc(C)cc(-c3ccccn3)n2)c1	< 4.62	
CCN(CC)CCOc1cccc(Nc2nccc(-c3ccccn3)n2)c1	5.92	
CCN(CC)CCOc1ccc(Nc2nccc(-c3ccncc3)n2)cc1	6.70	
c1ccc(Nc2nccc(-c3cccs3)n2)cc1	4.50	
c1ccc(Nc2nccc(-c3c[nH]c4ccccc34)n2)cc1	5.52	
FC(F)(F)c1cc(Nc2nccc(-c3ccncc3)n2)ccc1-n1ccnc1	6.40	
CNc1ccc(Nc2nccc(-c3cccnc3)n2)cc1	5.68	
CCN(CC)CCOc1ccc(Nc2nccc(-c3ccccn3)n2)cc1	< 5.52	
CC1CCN(c2ccc(Nc3nccc(-c4ccncc4)n3)cc2)CC1	6.22	
CC(C)(C)c1ccc(Nc2nccc(-c3cccnc3)n2)cc1	6.22	
Cc1cc(-c2ccnc(Nc3ccc(N(C)C)cc3)n2)c(C)o1	5.31	

SMILES	pIC50 (Homo sapiens)	pIC50
CCOC(=O)C(=O)N(c1ccccc1)c1nccc(-c2ccncc2)n1	5.66	
CC1CCN(c2ccc(Nc3nccc(-c4cccs4)n3)cc2)CC1	6.40	
CCN(CC)c1ccc(Nc2nccc(-c3ccco3)n2)cc1	5.06	
NS(=O)(=O)c1ccc(Nc2nccc(-c3ccncc3)n2)cc1	5.29	
Cc1cc(-c2ccco2)nc(Nc2ccccc2)n1	4.75	
c1cc(Nc2nccc(-c3ccncc3)n2)cc(OCCn2ccnc2)c1	6.70	
CN(C)c1ccccc1Nc1nccc(-c2ccncc2)n1	4.44	
CCOC(=O)c1ccc(Nc2nccc(-c3cccnc3)n2)cc1	4.91	
CCOC(=O)c1cccc(Nc2nccc(-c3ccccn3)n2)c1	5.52	
CN(C)c1ccc(Nc2nccc(-c3cccnc3)n2)cc1	5.55	
Nc1ccc(Nc2nccc(-c3ccccn3)n2)cc1	5.82	
CC(=O)N(C)c1ccc(Nc2nccc(-c3cccnc3)n2)cc1	6.05	
Cc1ccsc1-c1ccnc(Nc2ccc(N(C)C)cc2)n1	5.74	
Cc1cccc(Nc2nccc(-c3ccsc3)n2)c1	5.42	
CC(=O)Nc1ccc(Nc2nccc(-c3ccncc3)n2)cc1	5.28	
COc1ccc(Nc2nccc(-c3cccs3)n2)cc1	5.41	
Cc1cc(C)cc(Nc2nccc(-c3cccnc3)n2)c1	6.10	
CN(C)c1ccc(Nc2nccc(-c3ccsc3)n2)cc1	5.68	
CC1CCN(c2cccc(Nc3nccc(-c4ccco4)n3)c2)CC1	5.30	
c1ccc(-c2ccnc(Nc3ccc(-n4ccnc4)cc3)n2)nc1	5.85	
Cc1cc(-c2ccccn2)nc(Nc2ccc(N(C)C)cc2)n1	4.50	
CCN(CC)CCOc1ccc(Nc2nccc(-c3cccnc3)n2)cc1	6.70	
Nc1ccc(Nc2nccc(-c3ccncc3)n2)cc1 [listing 2 of 2 here]	5.54	

SMILES	pIC50 (Homo sapiens)	pIC50
c1cc(Nc2nccc(-c3cccs3)n2)cc(OCCn2ccnc2)c1	7.00	
CCN(CC)c1ccc(Nc2nccc(-c3ccc(C)o3)n2)cc1	4.55	
CCN(CC)CCOc1ccccc1Nc1nccc(-c2cccnc2)n1	< 5.22	
CC(=O)Nc1cccc(Nc2nccc(-c3ccccn3)n2)c1	6.52	
CC(=O)c1ccc(Nc2nccc(-c3cccnc3)n2)cc1	6.10	
Cc1cccc(Nc2nccc(-c3ccco3)n2)c1	5.68	
NS(=O)(=O)c1ccc(Nc2nccc(-c3ccccn3)n2)cc1	5.34	
CCc1cccc(Nc2nccc(-c3ccccn3)n2)c1	5.85	
Nc1cccc(Nc2nccc(-c3cccnc3)n2)c1	6.30	
c1cncc(-c2ccnc(Nc3cccc(-n4ccnc4)c3)n2)c1	6.70	
CCN(CC)CCOc1cccc(Nc2nccc(-c3ccco3)n2)c1	5.85	
CCN(CC)CCOc1ccc(Nc2nccc(-c3ccco3)n2)cc1	5.89	
Cc1cccc(Nc2nccc(-c3c[nH]c4ccccc34)n2)c1	5.66	
c1cc(Nc2nccc(-c3cccnc3)n2)cc(OCCn2ccnc2)c1	7.00	
CC(C)N(CCOc1ccc(Nc2nccc(-c3cccnc3)n2)cc1)C(C)C	5.34	
CN(C)CCOc1ccc(Nc2nccc(-c3cccnc3)n2)cc1	6.15	
Cc1cc(-c2ccco2)nc(Nc2ccc(N(C)C)cc2)n1	5.23	
COc1ccc(Nc2nccc(-c3ccccn3)n2)cc1	5.08	
Cc1cccc(Nc2nccc(-c3ccc(C)s3)n2)c1	5.85	
